IMP-1 inh-1: blocks Pseudomonas aeruginosa IMP-1 metallo-beta-lactamase; AID 1556; hit rate 0.45% among 290,000; purified IMP-1, nitrocefin hydrolysis, epi-absorbance fluorescence; inhibition, % at 5.6 µM;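 active means inhibition above the mean plus 3 SD of all compounds in the same screening run, cut at about 4.5% in these data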;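 further: 0% = IMP-1 with DMSO and 100% = DMSO wells lacking enzyme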
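System: purified IMP-1; amount: IMP-1 0.2 nM before substrate addition; compound: single dose, 5.6 µM; times: 25 °C, 15 min preincubation, 25 min reaction; signal: Epi-absorbance via hydrolysed-nitrocefin quenching of white-plate fluorescence, 480/530 nm, EDTA stop; benchmarks: DMSO with and without IMP-1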
PHOSPHO1 inh: PHOSPHO1 (human) inhibition. recombinant PHOSPHO1, absorbance phosphatase assay. inhibition, % at 13.3 µM. hit rate 1.1% among 290,000. AID 1565; in the data active means inhibition above about 60%
UBC9 SUMO inh: blocks human SUMOylation mediated by UBC9; inhibition, % at 35 µM; hit rate 0.36% among 290,000; HTRF SUMOylation assay, SAE1/SAE2 + UBC9, in vitro; AID 2006; P63279; in the data active means inhibition above about 50%, passing the limit was not always enough
Target sequence (P63279 whole entry, looked up): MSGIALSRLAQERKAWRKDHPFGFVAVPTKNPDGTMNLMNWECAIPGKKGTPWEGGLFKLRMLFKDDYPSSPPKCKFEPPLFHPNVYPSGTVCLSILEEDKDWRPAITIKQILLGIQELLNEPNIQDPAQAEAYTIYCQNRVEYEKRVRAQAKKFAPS
HCV NS3 hel inh: blocks Hepatitis C virus NS3 helicase unwinding. NS3 helicase DNA unwinding, Cy5 molecular beacon fluorescence. inhibition, % at 10.9 µM. hit rate 0.56% among 290,000;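 active means inhibition above the mean of all tested compounds plus 3 SD, set per campaign, cut at about 35% in these data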;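 further: 0% = DMSO wells and 100% = thioflavine S control wells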
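Control set: DMSO versus 110 µM thioflavine S; Material: NS3 helicase fragment of HCV; Measured by: Cy5 fluorescence at 0 and 60 min, beacon hairpin quenching; Read-out basis: percent inhibition from t60/t0 fluorescence ratio; Times: reaction time 60 min, 25 °C; Repeats: single replicate; Compound dosing: single dose, 10.9 µM nominal final, DMSO 0.8% final.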
HCV core dimer: blocks dimerization of HCV core protein; TR-FRET GST/Flag-core106 dimerization, 1536-well; hit rate 0.33% among 300,000; AID 1899; inhibition, % at 5 µM;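 active means inhibition above the mean of all tested compounds plus 3 SD, set per screening campaign, cut at about 45% in these data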
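System – GST-tagged and Flag-tagged HCV core protein residues 1-106 · Repeats – one well for each compound · Technique – TR-FRET 671 and 617 nm emission · Doses – one concentration, 5 µM, in 0.5% DMSO · Times – 4 h, 22.5 °C incubation · Also added – Eu donor and XL665 acceptor anti-tag antibodies · Measure – percent inhibition of core106 dimerization signal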
VIM-2 inhibitor: inhibitors of Pseudomonas aeruginosa VIM-2 metallo-beta-lactamase; purified VIM-2, nitrocefin hydrolysis, epi-absorbance fluorescence; inhibition, % at 5.6 µM; hit rate 0.89% among 290,000; AID 1527;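 active means inhibition above the mean of all tested compounds plus 3 SD, cutoff set per screening run, cut at about 7.5% in these data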;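 further: red hydrolysis product quenches plate fluorescence so inhibitors raise well fluorescence; 0% = enzyme with DMSO and 100% = DMSO without enzyme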
IMP-1 inh-2: selectivity counter-screen for VIM-2 inhibitors: IMP-1 metallo-beta-lactamase inhibitors; AID 1856; inhibition, % at 5.6 µM; purified IMP-1, nitrocefin hydrolysis, epi-absorbance fluorescence; shares compounds with VIM-2 inhibitor; 1,300 tested, under 10 active; call rule not given here;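 further: 0% = enzyme with vehicle and 100% = vehicle without enzyme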
VIM-2 FRET ctr: counter-screen for VIM-2 inhibitors: epi-absorbance artifacts via FRET. shares compounds with VIM-2 inhibitor. purified VIM-2, CCF2 FRET substrate hydrolysis. inhibition, % at 5.6 µM. hit rate 23% among 1,300;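 active means inhibition above the mean of all tested compounds plus 3 SD, cut at about 19% in these data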;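 further: 0% = VIM-2 plus DMSO and 100% = no enzyme wells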
TEM-1 counter: blocks E. coli TEM-1 beta-lactamase in VIM-2 selectivity screen; inhibition, % at 5.6 µM; Purified TEM-1, nitrocefin hydrolysis, epi-absorbance fluorescence; shares compounds with VIM-2 inhibitor; hit rate 3% among 1,300;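 active means inhibition above that campaign's mean inhibition plus 3 SD, cut at about 0.46% in these data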;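 further: 0% = TEM-1 with DMSO and 100% = TEM-1 with 100 µM potassium clavulanate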
Target sequence (P62593 whole entry, looked up): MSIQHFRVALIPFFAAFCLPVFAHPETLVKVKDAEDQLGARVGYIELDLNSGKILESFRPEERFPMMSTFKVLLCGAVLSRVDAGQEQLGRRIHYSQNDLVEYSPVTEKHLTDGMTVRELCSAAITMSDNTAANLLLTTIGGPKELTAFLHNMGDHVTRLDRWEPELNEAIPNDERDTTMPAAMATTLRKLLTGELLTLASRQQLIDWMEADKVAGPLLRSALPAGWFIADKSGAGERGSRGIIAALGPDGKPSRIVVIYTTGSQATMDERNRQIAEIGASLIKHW
VIM-2 confirm 2: confirmation of P. aeruginosa VIM-2 metallo-beta-lactamase inhibitors. AID 2187. purified VIM-2, nitrocefin hydrolysis, epi-absorbance. inhibition, % at 5.6 µM. hit rate 96% among 1,300. shares compounds with VIM-2 inhibitor;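 active means inhibition of the VIM-2 beta-lactamase enzyme above about 11% from the earlier first-round screen, limit read from the data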;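 further: 0% = VIM-2 with DMSO and 100% = buffer wells without enzyme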
An asterisk follows results filed as active; u = inconclusive; x = no result shown. Most compounds without a hit are left out; they make up all but 3.1% or so of the library.

SMILES | IMP-1 inh-1 | PHOSPHO1 inh | UBC9 SUMO inh | HCV NS3 hel inh | HCV core dimer | VIM-2 inhibitor | IMP-1 inh-2 | VIM-2 FRET ctr | TEM-1 counter | VIM-2 confirm 2
CCCc1cc(=O)oc2c(C)c(OC(C)C(=O)NCc3ccccn3)ccc12 (stereo unspecified) | 0 | -60 | 9 | -8 | 3 | 0 | x | x | x | x
COc1ccc(-c2cc3c(=O)n(CC(=O)N4CCN(C)CC4)ncn3n2)cc1 | -5 | 15 | 23 | 1 | -11 | 17* | -3 | -2 | -5 | 31*
c1ccc2nc3c(nc2c1)c1ccccc1n3CCN1CCOCC1 | -3 | 14 | 18 | -38 | -4 | 12* | -3 | 2 | -6 | 18*
Nc1nc(=S)c2ncn(C3CCCC3)c2[nH]1 | -1 | 29 | 2 | 6 | x | -2 | x | x | x | x
O=C(CCC(=O)N1CCOc2ccccc21)NCCc1ccccc1 | -2 | -25 | -9 | 7 | 5 | -2 | x | x | x | x
COc1cc2c(cc1OC)/C(=C/C(=O)c1ccc(F)cc1)NCC2 | -2 | -5 | 1 | 3 | 6 | 14* | -3 | -5 | -6 | 19*
CCOc1ccccc1N1C(=O)c2ccc(S(=O)(=O)c3ccc(C(=O)O)cc3)cc2C1=O | -1 | 16 | 16 | 10 | 1 | -1 | x | x | x | x
COc1ccc(Oc2nc(-c3ccccn3)ncc2OC)cc1 | -5 | 32 | 10 | -3 | 2 | 16* | -4 | -24 | -5 | 25*
CCCC[C@@H](CNC)NC[C@H](Cc1ccc(O)cc1)NCCc1ccc(OCC)cc1 | 1 | 25 | 1 | -56 | -14 | 67* | -3 | -3 | -6 | 70*
CCN(CC)CCOC(=O)c1ccc(N/C=C(/C#N)c2nc(-c3ccc(OC)cc3)cs2)cc1 | 1 | -1 | 20 | -30 | 5 | -2 | x | x | x | x
OCCCc1n[nH]c(=S)n1-c1ccccc1 | -2 | 32 | 10 | 2 | 4 | 23* | -3 | 38* | -7 | 27*
CCCn1c(/C=C/c2cc[n+](C)cc2)nc2ccccc21 | -3 | -19 | u | 7 | 1 | -1 | x | x | x | x
Cc1c(OC(C)C(=O)NCc2ccncc2)ccc2c3c(c(=O)oc12)CCCC3 (stereo unspecified) | -2 | 26 | 19 | -6 | -2 | 51* | -3 | 17 | -11 | 62*
Cc1ccc(Cn2c(=N)c(C(=O)NCC3CCCO3)cc3c(=O)n4ccccc4nc32)cc1 (stereo unspecified) | -3 | 26 | 17 | -9 | 6 | 3 | x | x | x | x
COc1ccc(N2CCN(C(=O)CNC(=O)c3cccc(Br)c3)CC2)cc1 | -3 | 19 | -10 | -3 | 7 | -3 | x | x | x | x
c1ccc(-c2nc(NCCCn3ccnc3)c3oc4ccccc4c3n2)cc1 | -5 | -4 | -18 | -61 | 0 | 19* | -2 | -26 | -6 | 35*
CC(Oc1cc2oc(=O)c3c(c2cc1Cl)CCC3)C(=O)NCCN1CCOCC1 (stereo unspecified) | -4 | -30 | 12 | -1 | 7 | 13* | -3 | -5 | -3 | 23*
C=CCOc1ccc2ccccc2c1CNn1c(C)n[nH]c1=S | -2 | -78 | -12 | -10 | -4 | 17* | -4 | 33* | -6 | 20*
Cc1ccc(CCNC(=O)Cc2ccc(NC3=NC4CS(=O)(=O)CC4S3)cc2)cc1 (stereo unspecified) | -3 | 33 | 7 | 12 | 14 | -3 | x | x | x | x
COC(=O)c1c(NC(=O)C(=O)N2CCOCC2)sc2c1CCCC2 | -1 | 12 | 14 | 2 | 3 | 6 | x | x | x | x

Compound activity (PubChem)
